Reference: ChEMBL document CHEMBL1649109, “Antiparasitic activities and toxicities of individual enantiomers of the 8-aminoquinoline 8-[(4-amino-1-methylbutyl)amino]-6-methoxy-4-methyl-5-[3,4-dichlorophenoxy]quinoline succinate” (Antimicrob Agents Chemother, 2008)
Active and inactive are the calls of the source. The calls are words filed in the database; no cut-off is given here.

Tests used:
[1] = test system: Mus musculus; assay: Toxicity in Leishmania donovani HU3 infected mouse at 100 mg/kg/day, po treated for 5 days administered 7 days postinfection; format: organism-based; design: route oral; details: in vivo
Method in brief: (§1)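 L. donovani HU3 amastigotes, 1 × 10^7 given IV to mice. From day 7 post-infection, dosed orally once daily for 5 days in 0.25% methylcellulose-10% ethanol; reference stibogluconate given SC. Mice killed at day 14 post-infection. Parasite burden counted on liver impression smears against untreated controls. ED50 from linear regression, with 95% confidence limits.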

[2] = test system: Plasmodium berghei; assay: Antimalarial activity Plasmodium berghei KBG-173 infected in Swiss(CD-1) mouse assessed as mean survival time at 2 mg/kg, po treated 2 day postinfection; format: functional
Method in brief: (§2)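 CD-1 mice, 5 weeks old, male or female, groups of five, infected with 5 × 10^4 P. berghei KBG-173 parasitized erythrocytes. One 2 mg/kg oral dose given on a single day, from day −3 to +2 relative to inoculation. Controls untreated. Read-out is increase in mean survival time over controls and number alive at day +30.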

[3] = test system: Plasmodium berghei; assay: Antimalarial activity Plasmodium berghei KBG-173 infected in Swiss(CD-1) mouse assessed as mean survival time at 2 mg/kg, po treated 1 day postinfection; format: functional; method in brief: as §2
[4] = test system: Plasmodium berghei; assay: Antimalarial activity Plasmodium berghei KBG-173 infected in Swiss(CD-1) mouse assessed as mean survival time at 2 mg/kg, po treated at day of infection; format: functional; method in brief: as §2
[5] = test system: Plasmodium berghei; assay: Antimalarial activity Plasmodium berghei KBG-173 infected in Swiss(CD-1) mouse assessed as mean survival time at 2 mg/kg, po pretreated 2 days before infection; format: functional; method in brief: as §2
[6] = test system: Plasmodium berghei; assay: Antimalarial activity Plasmodium berghei KBG-173 infected in Swiss(CD-1) mouse assessed as mean survival time at 2 mg/kg, po pretreated 3 days before infection; format: functional; method in brief: as §2
[7] = test system: Plasmodium berghei; assay: Antimalarial activity Plasmodium berghei KBG-173 infected in Swiss(CD-1) mouse assessed as survival at 2 mg/kg, po treated 2 day postinfection measured on day 30; format: functional, organism-based; design: dose 2 mg/kg; method in brief: as §2
[8] = test system: Plasmodium berghei; assay: Antimalarial activity Plasmodium berghei KBG-173 infected in Swiss(CD-1) mouse assessed as survival at 2 mg/kg, po treated 1 day postinfection measured on day 30; format: functional, organism-based; design: dose 2 mg/kg; method in brief: as §2
[9] = test system: Plasmodium berghei; assay: Antimalarial activity Plasmodium berghei KBG-173 infected in Swiss(CD-1) mouse assessed as survival at 2 mg/kg, po treated at day of infection measured on day 30; format: functional, organism-based; design: dose 2 mg/kg; method in brief: as §2
[10] = test system: Plasmodium berghei; assay: Antimalarial activity Plasmodium berghei KBG-173 infected in Swiss(CD-1) mouse assessed as survival at 2 mg/kg, po pretreated 2 days before infection measured on day 30; format: functional, organism-based; design: dose 2 mg/kg; method in brief: as §2
[11] = test system: Plasmodium berghei; assay: Antimalarial activity against Plasmodium berghei KBG-173 infected in Swiss(CD-1) mouse assessed as reduction in parasitemia at 4 mg/kg/day, po treated for 3 days measured on day 6; format: functional; design: scale not given: the % may be the effect or the level left
Method in brief: (§3)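 CD-1 mice, 5 weeks old, male or female, groups of five, infected with 5 × 10^4 P. berghei KBG-173 parasitized erythrocytes. Drug in 0.5% hydroxyethylcellulose/0.1% Tween 80, given orally once daily on days 3, 4 and 5 post-infection. Parasitemia from blood films on day +6. Read-out also includes increase in mean survival time over controls and survivors at day +34.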

[12] = test system: Plasmodium berghei; assay: Antimalarial activity against Plasmodium berghei KBG-173 infected in Swiss(CD-1) mouse assessed as mean survival time at 0.25 mg/kg/day, po treated for 3 days; format: functional; method in brief: as §3
[13] = test system: Plasmodium berghei; assay: Antimalarial activity against Plasmodium berghei KBG-173 infected in Swiss(CD-1) mouse assessed as mean survival time at 1 mg/kg/day, po treated for 3 days; format: functional; method in brief: as §3
[14] = test system: Plasmodium berghei; assay: Antimalarial activity against Plasmodium berghei KBG-173 infected in Swiss(CD-1) mouse assessed as mean survival time at 4 mg/kg/day, po treated for 3 days; format: functional; method in brief: as §3
[15] = test system: Plasmodium berghei; assay: Antimalarial activity against Plasmodium berghei KBG-173 infected in Swiss(CD-1) mouse assessed as survival at 0.25 mg/kg/day, po treated for 3 days measured on day 34; format: functional, organism-based; method in brief: as §3
[16] = test system: Plasmodium berghei; assay: Antimalarial activity against Plasmodium berghei KBG-173 infected in Swiss(CD-1) mouse assessed as survival at 1 mg/kg/day, po treated for 3 days measured on day 34; format: functional, organism-based; method in brief: as §3
[17] = test system: Plasmodium berghei; assay: Antimalarial activity against Plasmodium berghei KBG-173 infected in Swiss(CD-1) mouse assessed as survival at 4 mg/kg/day, po treated for 3 days measured on day 34; format: functional, organism-based; method in brief: as §3
[18] = test system: Pneumocystis carinii; assay: Antimicrobial activity against Pneumocystis carinii infected BALB/c mouse at 5 mg/kg/day, po after 21 days administered 4 weeks postinfection by Giemsa staining method; format: functional, organism-based
Method in brief: (§4)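 Female BALB/c mice, 6-8 weeks, immunosuppressed with dexamethasone […] in drinking water, then inoculated transtracheally with 10^6 P. carinii. From 4 weeks post-inoculation, drug given in drinking water for 3 weeks, 10 mice/group, intake monitored. Lung impression smears stained with Giemsa or methenamine silver, read blinded. Graded 0-5 on a log scale; group mean ± SE.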

[19] = test system: Pneumocystis carinii; assay: Antimicrobial activity against Pneumocystis carinii infected BALB/c mouse at 1 mg/kg/day, po after 21 days administered 4 weeks postinfection by Giemsa staining method; format: functional, organism-based; method in brief: as §4
[20] = test system: Pneumocystis carinii; assay: Antimicrobial activity against Pneumocystis carinii infected BALB/c mouse at 0.25 mg/kg/day, po after 21 days administered 4 weeks postinfection by Giemsa staining method; format: functional, organism-based; method in brief: as §4
[21] = test system: Pneumocystis carinii; assay: Antimicrobial activity against Pneumocystis carinii infected BALB/c mouse at 5 mg/kg/day, po after 21 days administered 4 weeks postinfection by methenamine silver nitrate staining method; format: functional, organism-based; method in brief: as §4
[22] = test system: Pneumocystis carinii; assay: Antimicrobial activity against Pneumocystis carinii infected BALB/c mouse at 1 mg/kg/day, po after 21 days administered 4 weeks postinfection by methenamine silver nitrate staining method; format: functional, organism-based; method in brief: as §4
[23] = test system: Pneumocystis carinii; assay: Antimicrobial activity against Pneumocystis carinii infected BALB/c mouse at 0.25 mg/kg/day, po after 21 days administered 4 weeks postinfection by methenamine silver nitrate staining method; format: functional, organism-based; method in brief: as §4
[24] = test system: Canis familiaris; assay: Toxicity in Beagle dog assessed as increase in methemoglobin level at 1.91 mg/kg/day, po; format: organism-based, Canis lupus familiaris; design: route oral; details: in vivo
Method in brief: (§5)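 Beagle dogs, one male and one female per enantiomer, given 0.64 mg/kg/day (0.5 mg/kg base) orally for 4 days. After a 5-week washout the same dogs received 1.91 mg/kg/day for 4 days. Methemoglobin sampled from days −6 to 36. Each dog's values are mean of duplicate determinations.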

[25] = test system: Canis familiaris; assay: Toxicity in Beagle dog assessed as increase in methemoglobin level at 1.91 mg/kg/day, po after 2 days; format: organism-based, Canis lupus familiaris; design: route oral; details: in vivo, 48 h; method in brief: as §5
[26] = test system: Canis familiaris; assay: Toxicity in Beagle dog assessed as increase in methemoglobin level at 1.91 mg/kg/day, po after 6 days; format: organism-based, Canis lupus familiaris; design: route oral; details: in vivo, 144 h; method in brief: as §5
[27] = test system: Canis familiaris; assay: Toxicity in Beagle dog assessed as increase in methemoglobin level at 1.91 mg/kg/day, po after 8 days; format: organism-based, Canis lupus familiaris; design: route oral; details: in vivo, 192 h; method in brief: as §5
[28] = test system: Plasmodium berghei; assay: Antimalarial activity Plasmodium berghei KBG-173 infected in Swiss(CD-1) mouse assessed as survival at 2 mg/kg, po pretreated 1 day before infection measured on day 30; format: functional, organism-based; design: dose 2 mg/kg; method in brief: as §2
[29] = test system: Leishmania donovani; assay: Antileishmanial activity against Leishmania donovani HU3 infected in mouse assessed as inhibition of parasites in liver at 10 mg/kg/day, po treated for 5 days administered 7 days postinfection measured after 14 days post-infection; format: functional; method in brief: as §1
[30] = test system: Leishmania donovani; assay: Antileishmanial activity against Leishmania donovani HU3 infected in mouse assessed as inhibition of parasites in liver at 5 mg/kg/day, po treated for 5 days administered 7 days postinfection measured after 14 days post-infection; format: functional; method in brief: as §1
[31] = test system: Leishmania donovani; assay: Antileishmanial activity against Leishmania donovani HU3 infected in mouse assessed as inhibition of parasites in liver at 0.4 mg/kg/day, po treated for 5 days administered 7 days postinfection measured after 14 days post-infection; format: functional; method in brief: as §1
[32] = test system: Plasmodium berghei; assay: Antimalarial activity against Plasmodium berghei KBG-173 infected in Swiss(CD-1) mouse assessed as parasitemia at 1 mg/kg/day, po treated for 3 days measured on day 6
[33] = test system: Plasmodium berghei; assay: Antimalarial activity against Plasmodium berghei KBG-173 infected in Swiss(CD-1) mouse assessed as parasitemia at 0.25 mg/kg/day, po treated for 3 days measured on day 6
[34] = test system: Plasmodium berghei; assay: Antimalarial activity Plasmodium berghei KBG-173 infected in Swiss(CD-1) mouse assessed as increase in mean survival time over control at 2 mg/kg, po pretreated 1 day before infection

For `COc1cc(N[C@@H](C)CCCN)c2nccc(C)c2c1Oc1ccc(Cl)c(Cl)c1.O=C(O)CCC(=O)O`, the Activity [1] was “Toxic”, the MST [2] was 1.2 days and the MST [3] was 0 days. The MST [4] was 3.4 days, the MST [5] was 0 days and the MST [6] was 0 days. For the same compound, the Activity [7] was “Active”, the Activity [8] was “Active” and the Activity [9] was “Active”. For the same compound, the Activity [10] was “Active”, the Activity [11] was 1.1% and the MST [12] was 0 days. For the same compound, the MST [13] was 6 days, the MST [14] was 11 days and the Activity [15] was “Active”. For the same compound, the Activity [16] was “Active”, the Activity [17] was “Active” and the Activity [18] was “Active”. For the same compound, the Activity [19] was “Active”, the Activity [20] was “Active” and the Activity [21] was “Active”. The Activity [22] was “Active”, the Activity [23] was “Active” and the Activity [24] was “Toxic”. For the same compound, the Activity [25] was “Toxic”, the Activity [26] was “Toxic” and the Activity [27] was “Toxic”. The Activity [28] was “Active”, the inhibition in vivo at 10 mg/kg/day [29] was 99.6% and the inhibition in vivo at 5 mg/kg/day [30] was 65%. For the same compound, the inhibition in vivo at 0.4 mg/kg/day [31] was 41.2%, the Activity [32] was 27.4% and the Activity [33] was 28.2%. It also gave a ΔMST [34] of 0.6 days.
